Measured values: ChEMBL document CHEMBL1687781, “Comparative biochemical and computational study of the role of naturally occurring mutations at Ambler positions 104 and 170 in GES β-lactamases” (Antimicrob Agents Chemother, 2010)
Converted amounts (≈) assume the structure as drawn.

Columns and labels:
[1] = Activity of Beta-lactamase GES-7 K104, G170 mutant
Procedure, shortened: (§1)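 Purified GES enzymes, released by mild sonication in 20 mM Tris pH 8.0, then Q-Sepharose and S-Sepharose chromatography, >95% pure by SDS-PAGE, in 50 mM KPi pH 7.6. Protein measured by Bradford. β-Lactam substrates hydrolysed at various concentrations, 25°C, in 50 mM NaCl, 50 mM MOPS pH 7.0.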

[2] = Ratio of Kcat to Km for Beta-lactamase GES-7 K104, G170 mutant; procedure, shortened: as §1
Escherichia coli [3] = assay: Antimicrobial activity against Escherichia coli DH5[alpha] transformed with pAC-ges1 plasmid encoding Beta-lactamase GES-2 E104, N170 mutant by Etest method; type: functional
[4] = Ratio of Kcat to Km for Beta-lactamase GES-13 K104, N170 mutant; procedure, shortened: as §1
Escherichia coli [5] = assay: Antimicrobial activity against Escherichia coli DH5[alpha] transformed with pAC-ges1 plasmid encoding Beta-lactamase GES-13 K104, N170 mutant by Etest method; type: functional
Escherichia coli [6] = assay: Antimicrobial activity against Escherichia coli DH5[alpha] transformed with pAC-ges1 plasmid encoding Beta-lactamase GES-1 E104, G170 mutant by Etest method; type: functional
Escherichia coli [7] = assay: Antimicrobial activity against Escherichia coli DH5[alpha] transformed with pAC-ges1 plasmid encoding Beta-lactamase GES-7 K104, G170 mutant by Etest method; type: functional
Escherichia coli [8] = assay: Antimicrobial activity against Escherichia coli DH5[alpha] transformed with pAC-ges1 plasmid encoding Beta-lactamase GES-6 K104, S170 mutant by Etest method; type: functional
Escherichia coli [9] = assay: Antimicrobial activity against Escherichia coli DH5[alpha] transformed with pAC-ges1 plasmid encoding Beta-lactamase GES-5 E104, S170 mutant by Etest method; type: functional
[10] = Activity of Beta-lactamase GES-13 K104, N170 mutant; procedure, shortened: as §1
Escherichia coli [11] = assay: Antimicrobial activity against Escherichia coli DH5[alpha] transformed with pAC-ges1 plasmid encoding Beta-lactamase GES-13 K104, N170 mutant in presence of clavulanic acid at compound/inhibitor ratio of 2:1 by Etest method; type: functional
Procedure, shortened: (§2)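 E. coli DH5α host, either untransformed or carrying pACYC184-based clones of the GES variant genes. MICs of penicillin–clavulanate combinations were read by Etest following the manufacturer's recommendations, with penicillin and inhibitor at a 2:1 ratio.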

Escherichia coli [12] = assay: Antimicrobial activity against Escherichia coli DH5[alpha] transformed with pAC-ges1 plasmid encoding Beta-lactamase GES-1 E104, G170 mutant in presence of clavulanic acid at compound/inhibitor ratio of 2:1 by Etest method; type: functional; procedure, shortened: as §2
Escherichia coli [13] = assay: Antimicrobial activity against Escherichia coli DH5[alpha] in presence of clavulanic acid at compound/inhibitor ratio of 2:1 by Etest method; type: functional; procedure, shortened: as §2
Escherichia coli [14] = assay: Antimicrobial activity against Escherichia coli DH5[alpha] transformed with pAC-ges1 plasmid encoding Beta-lactamase GES-6 K104, S170 mutant in presence of clavulanic acid at compound/inhibitor ratio of 2:1 by Etest method; type: functional; procedure, shortened: as §2
Escherichia coli [15] = assay: Antimicrobial activity against Escherichia coli DH5[alpha] transformed with pAC-ges1 plasmid encoding Beta-lactamase GES-5 E104, S170 mutant in presence of clavulanic acid at compound/inhibitor ratio of 2:1; type: functional; procedure, shortened: as §2
Escherichia coli [16] = assay: Antimicrobial activity against Escherichia coli DH5[alpha] transformed with pAC-ges1 plasmid encoding Beta-lactamase GES-2 E104, N170 mutant in presence of clavulanic acid at compound/inhibitor ratio of 2:1 by Etest method; type: functional; procedure, shortened: as §2
Escherichia coli [17] = assay: Antimicrobial activity against Escherichia coli DH5[alpha] transformed with pAC-ges1 plasmid encoding Beta-lactamase GES-7 K104, G170 mutant in presence of clavulanic acid at compound/inhibitor ratio of 2:1 by Etest method; type: functional; procedure, shortened: as §2
Escherichia coli [18] = assay: Antimicrobial activity against Escherichia coli DH5[alpha] by Etest method; type: functional
[19] = Activity of Beta-lactamase GES-6 K104, S170 mutant; procedure, shortened: as §1
[20] = Ratio of Kcat to Km for Beta-lactamase GES-5 E104, S170 mutant; procedure, shortened: as §1
[21] = Ratio of Kcat to Km for Beta-lactamase GES-6 K104, S170 mutant; procedure, shortened: as §1
[22] = Activity of Beta-lactamase GES-5 E104, S170 mutant; procedure, shortened: as §1
[23] = Inhibition of Beta-lactamase GES-5 E104, S170 mutant preincubated for 5 mins before substrate addition using cephalothin substrate by spectrophotometry
[24] = Inhibition of Beta-lactamase GES-2 E104, N170 mutant preincubated for 5 mins before substrate addition using cephalothin substrate by spectrophotometry
[25] = Inhibition of Beta-lactamase GES-6 K104, S170 mutant preincubated for 5 mins before substrate addition using cephalothin substrate by spectrophotometry
[26] = Inhibition of Beta-lactamase GES-1 E104, G170 mutant preincubated for 5 mins before substrate addition using cephalothin substrate by spectrophotometry
[27] = Inhibition of Beta-lactamase GES-7 K104, G170 mutant preincubated for 5 mins before substrate addition using cephalothin substrate by spectrophotometry
[28] = Inhibition of Beta-lactamase GES-13 K104, N170 mutant preincubated for 5 mins before substrate addition using cephalothin substrate by spectrophotometry
[29] = Ratio of Kcat to Km for Beta-lactamase GES-2 E104, N170 mutant; procedure, shortened: as §1
[30] = Ratio of Kcat to Km for Beta-lactamase GES-1 E104, G170 mutant; procedure, shortened: as §1
[31] = Activity of Beta-lactamase GES-1 E104, G170 mutant; procedure, shortened: as §1
[32] = Activity of Beta-lactamase GES-2 E104, N170 mutant; procedure, shortened: as §1

Work on C[C@H]1[C@H](NC(=O)/C(=N\OC(C)(C)C(=O)O)c2csc(N)n2)C(=O)N1S(=O)(=O)O [AZTREONAM] yielded a Km [1] of 241 µM, a kcat [1] of 45.5 s⁻¹ and a kcat/Km [2] of 190000 M⁻¹ s⁻¹. The MIC (Escherichia coli [3]) was 0.032 µg/mL (≈ 0.0735 µM), the kcat/Km [4] was 90000 M⁻¹ s⁻¹ and the MIC (Escherichia coli [5]) was 2 µg/mL (≈ 4.59 µM). The MIC (Escherichia coli [6]) was 0.094 µg/mL (≈ 0.216 µM), the MIC (Escherichia coli [7]) was 2 µg/mL (≈ 4.59 µM) and the MIC (Escherichia coli [8]) was 0.094 µg/mL (≈ 0.216 µM). The MIC (Escherichia coli [9]) was 0.032 µg/mL (≈ 0.0735 µM), the Km [10] was 405 µM and the kcat [10] was 35.6 s⁻¹.
In the case of CC1(C)S[C@@H]2[C@H](NC(=O)[C@H](N)c3ccc(O)cc3)C(=O)N2[C@H]1C(=O)O [AMOXICILLIN], the MIC (Escherichia coli [11]) is reported as 3 µg/mL, the MIC (Escherichia coli [12]) is reported as 8 µg/mL and the MIC (Escherichia coli [13]) is reported as 2 µg/mL. The MIC (Escherichia coli [14]) was 32 µg/mL, the MIC (Escherichia coli [15]) was 16 µg/mL and the MIC (Escherichia coli [16]) was 3 µg/mL. For the same molecule, the MIC (Escherichia coli [17]) was 32 µg/mL.
C[C@@H](O)[C@H]1C(=O)N2C(C(=O)O)=C(S[C@@H]3CN[C@H](C(=O)N(C)C)C3)[C@H](C)[C@H]12 [MEROPENEM] showed an MIC (Escherichia coli [3]) of 0.032 µg/mL (≈ 0.0834 µM), an MIC (Escherichia coli [5]) of 0.023 µg/mL (≈ 0.06 µM) and an MIC (Escherichia coli [6]) of 0.016 µg/mL (≈ 0.0417 µM). The MIC (Escherichia coli [7]) was 0.016 µg/mL (≈ 0.0417 µM), the MIC (Escherichia coli [18]) was 0.008 µg/mL (≈ 0.0209 µM) and the MIC (Escherichia coli [8]) was 0.047 µg/mL (≈ 0.123 µM). It also gave an MIC (Escherichia coli [9]) of 0.094 µg/mL (≈ 0.245 µM).
Molecule CO[C@@]1(NC(=O)Cc2cccs2)C(=O)N2C(C(=O)O)=C(COC(N)=O)CS[C@@H]21 [CEFOXITIN] has an MIC (Escherichia coli [3]) of 3 µg/mL (≈ 7.02 µM), a Km [19] of 82.3 µM and a kcat [19] of 12.1 s⁻¹. The MIC (Escherichia coli [5]) was 3 µg/mL (≈ 7.02 µM), the MIC (Escherichia coli [6]) was 3 µg/mL (≈ 7.02 µM) and the MIC (Escherichia coli [7]) was 3 µg/mL (≈ 7.02 µM). The kcat/Km [20] was 30000 M⁻¹ s⁻¹, the MIC (Escherichia coli [18]) was 2 µg/mL (≈ 4.68 µM) and the kcat/Km [21] was 150000 M⁻¹ s⁻¹. For the same molecule, the MIC (Escherichia coli [8]) was 48 µg/mL (≈ 112 µM), the MIC (Escherichia coli [9]) was 16 µg/mL (≈ 37.4 µM) and the Km [22] was 221 µM. It also gave a kcat [22] of 7.5 s⁻¹.
In the case of O=C(O)[C@H]1/C(=C/CO)O[C@@H]2CC(=O)N21 [CLAVULANIC ACID], the IC50 [23] is reported as 500 nM, the IC50 [24] is reported as 80 nM and the IC50 [25] is reported as 1700 nM. The IC50 [26] was 100 nM, the IC50 [27] was 800 nM and the IC50 [28] was 90 nM.
In the case of CC(C)(O/N=C(\C(=O)N[C@@H]1C(=O)N2C(C(=O)[O-])=C(C[n+]3ccccc3)CS[C@H]12)c1csc(N)n1)C(=O)O [CEFTAZIDIME], the Km [1] is reported as 69.2 µM, the kcat [1] is reported as 132 s⁻¹ and the kcat/Km [2] is reported as 1.9e+06 M⁻¹ s⁻¹. The kcat/Km [29] was 2000 M⁻¹ s⁻¹, the MIC (Escherichia coli [3]) was 0.5 µg/mL (≈ 0.915 µM) and the kcat/Km [4] was 130000 M⁻¹ s⁻¹. The Km [19] was 149 µM, the kcat [19] was 9.3 s⁻¹ and the MIC (Escherichia coli [5]) was 32 µg/mL (≈ 58.5 µM). For the same molecule, the MIC (Escherichia coli [6]) was 8 µg/mL (≈ 14.6 µM), the MIC (Escherichia coli [7]) was > 256 µg/mL and the kcat/Km [30] was 77000 M⁻¹ s⁻¹. The kcat/Km [20] was 2000 M⁻¹ s⁻¹, the Km [31] was 137 µM and the kcat [31] was 10.5 s⁻¹. It also gave an MIC (Escherichia coli [18]) of 0.12 µg/mL (≈ 0.22 µM), a kcat/Km [21] of 63000 M⁻¹ s⁻¹ and an MIC (Escherichia coli [8]) of 4 µg/mL (≈ 7.32 µM). It also gave an MIC (Escherichia coli [9]) of 0.75 µg/mL (≈ 1.37 µM), a Km [22] of 135 µM and a kcat [22] of 0.24 s⁻¹. For the same molecule, the Km [32] was 98.2 µM, the kcat [32] was 0.21 s⁻¹ and the Km [10] was 229 µM. It also gave a kcat [10] of 30.4 s⁻¹.
In the case of CC1(C)S[C@@H]2[C@H](NC(=O)[C@H](N)c3ccccc3)C(=O)N2[C@H]1C(=O)O [AMPICILLIN], the MIC (Escherichia coli [3]) is reported as > 256 µg/mL, the MIC (Escherichia coli [5]) is reported as > 256 µg/mL and the MIC (Escherichia coli [6]) is reported as > 256 µg/mL. For the same molecule, the MIC (Escherichia coli [7]) was > 256 µg/mL, the MIC (Escherichia coli [8]) was > 256 µg/mL and the MIC (Escherichia coli [9]) was > 256 µg/mL.
